In ChEMBL document CHEMBL1158364, “Synthesis and pharmacological evaluation of 2(3H)-furanones and 2(3H)-pyrrolones, combining analgesic and anti-inflammatory properties with reduced gastrointestinal toxicity and lipid peroxidation” (Eur J Med Chem, 2009) one finds inhibition in vivo, UI and Activity data, which are given here for 16 molecules.

Molecules are shown by their SMILES.

Data set [1] concerns Rattus norvegicus. In words: Antiinflammatory activity in Wistar rat assessed as inhibition of carrageenan-induced paw odema at 20 mg/kg, po pretreated 30 mins pre-carrageenan challenge measured after 2 hrs relative to control. It counts as functional. In outline: (§1)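 Wistar rats of either sex, 180–200 g, six per group; vehicle 0.5% CMC given orally. […] in sterile 0.9% NaCl, 0.1 mL, injected sub-plantar into the right hind paw 30 min after dosing. Paw volume read by saline-displacement plethysmometer at 2 and 3 h. % inhibition = (Vc−Vt)/Vc × 100.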

The test system of data set [2] is Rattus norvegicus. Nature of the data set: Antiinflammatory activity in Wistar rat assessed as inhibition of carrageenan-induced paw odema at 20 mg/kg, po pretreated 30 mins pre-carrageenan challenge measured after 3 hrs relative to control. It counts as functional. In outline: as §1
In general terms: In the carrageenan paw model, swelling and tenderness develop within hours.

Data set [3] has as its system Rattus norvegicus. Nature of the data set: Gastrointestinal toxicity in albino rat assessed ulcer index at 60 mg/kg, po after 17 hrs. The following applies: in vivo. Set-up: dose 60 mg/kg, route oral. The format is organism-based. In a few lines: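 Fasted albino rats (150–200 g; food, not water, withheld 24 h), groups of six, dosed orally at 60 mg/kg; controls got 1% methyl cellulose suspension. Normal diet for 17 h, then sacrifice. Stomach opened along greater curvature, washed, mucosa scored under magnifying glass (0.5 redness to 3.0 for >5 ulcers); severity index = treated group mean score minus control mean.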

Data set [4] relates to Gastric mucosa. Nature of the data set: Inhibition of lipid peroxidation assessed as malondialdehyde level per mg of protein in gastric mucosa isolated from albino rat treated 60 mg/kg, po by UV spectrophotometry. It counts as functional. In a few lines:
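After the ulcer scoring, gastric mucosa was scraped and homogenized in 1.8 mL ice-cold 1.15% KCl. Supernatant (1 mL) received 0.5 mL 30% TCA and 0.5 mL 0.8% TBA, then was heated 30 min at 80 °C. Tubes were chilled 10 min on ice and centrifuged 3000 rpm for 15 min before absorbance was read (TBARS/MDA, Ohkawa method).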

Data set [5] concerns Mus musculus. Nature of the data set: Central analgesic activity in Swiss albino mouse assessed as reaction time required to elicit thermal stimulus-induced hind paw licking at 20 mg/kg, po after 60 mins by Turner hotplate method. It counts as functional. In a few lines:
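Swiss albino mice of either sex, 25–30 g, six per group. Compounds given orally in 1% CMC; controls received vehicle only. Hot plate held at 53 ± 0.5 °C. Reaction time is the interval from placement on the plate to hind-paw licking or jumping. Measured before dosing (0 min) and 1 h after oral dosing.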

Data set [6] deals with Mus musculus. In words: Peripheral analgesic activity in Swiss albino mouse assessed as inhibition of acetic acid-induced writhing response at 20 mg/kg, po pretreated 1 hr before acetic acid challenge. It counts as functional. The arrangement: scale not given: the % may be the effect or the level left. In outline:
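Swiss albino mice of either sex, 25–30 g, housed singly and habituated 30 min in the test cage. Compounds given orally in 1% CMC; controls received 1% CMC. One hour after dosing, 0.10 mL 1% acetic acid was given i.p. Writhes were counted over 30 min and % protection derived versus control.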
In general terms: In writhing tests, fewer writhes than in controls are read as antinociception.

Usually inhibition in vivo stands for the share of the control response that was lost under treatment. Consider `O=C1/C(=C/c2ccccc2)C=C(c2ccc(Cl)cc2)N1Cc1ccccc1`, for which the inhibition in vivo at 20 mg/kg in data set [1] was determined as 24%; in data set [2], 37%. In data set [3], the UI was determined as 0.6. Further, the Activity in data set [4] worked out at 0.605 nmol/mg protein.
The matching figures for `O=C1OC(c2ccc(Cl)cc2)=C/C1=C\c1ccc([N+](=O)[O-])cc1`: 4%, 36%, 0.4 and 0.549 nmol/mg protein.
Taken in the same sequence, the figures for `COc1cc(/C=C2\C=C(c3ccc(Cl)cc3)N(Cc3ccccc3)C2=O)ccc1O` were 36%, 42%, 0.5 and 0.558 nmol/mg protein.
On to `O=C1OC(c2ccc(Cl)cc2)=C/C1=C\c1ccccc1`, for which the values for the inhibition in vivo at 20 mg/kg in data set [1] and in data set [2] were 18.9% and 36%, respectively. This molecule returned a UI in data set [3] of 0.9. For the same molecule, the Activity in data set [4] is 0.522 nmol/mg protein.
`O=C1OC(c2ccc(Cl)cc2)=C/C1=C\c1ccc(Cl)cc1`: the inhibition in vivo at 20 mg/kg in data set [1] is 40%; in data set [2] it was 69.1%. For the same molecule, the Activity is on record as 12.67 s in data set [5], 44.57% in data set [6] and 0.403 nmol/mg protein in data set [4]. The molecule further displayed a UI in data set [3] of 0.2.
`O=C1/C(=C/c2ccc([N+](=O)[O-])cc2)C=C(c2ccc(Cl)cc2)N1Cc1ccccc1`: the inhibition in vivo at 20 mg/kg was found to be 12% in data set [1] and 19.8% in data set [2]. The UI in data set [3] is reported as 0.4. Also, the Activity in data set [4] is 0.403 nmol/mg protein.
For the molecule `O=C1/C(=C/c2ccc(Cl)cc2)C=C(c2ccc(Cl)cc2)N1Cc1ccccc1`, the inhibition in vivo at 20 mg/kg in data set [1] amounted to 58.7%; in data set [2], 88.9%. The Activity in data set [5] worked out at 11.55 s; in data set [6], 57.83%; in data set [4] it was 0.31 nmol/mg protein. This molecule also registered a UI in data set [3] of 0.1.
Turning to `COc1cc(/C=C2\C=C(c3ccc(Cl)cc3)OC2=O)ccc1OC(C)=O`, the inhibition in vivo at 20 mg/kg in data set [1] is 24%; in data set [2] it was 37%. The same molecule registered a UI in data set [3] of 0.3. The Activity in data set [4] is 0.597 nmol/mg protein.
Taken in the same sequence, the figures for `COc1ccc(/C=C2\C=C(c3ccc(Cl)cc3)OC2=O)cc1` were 4%, 32.3%, 0.5 and 0.545 nmol/mg protein.
Turning to `O=C1/C(=C/c2ccc(F)cc2)C=C(c2ccc(Cl)cc2)N1Cc1ccccc1`, the results for the inhibition in vivo at 20 mg/kg in data set [1] and in data set [2] were 58.7% and 89.5%, respectively. For the same molecule, the values for the Activity in data set [5], in data set [6] and in data set [4] were 13.3 s, 59.03% and 0.401 nmol/mg protein, respectively. The UI in data set [3] was found to be 0.2.
As to `O=C1OC(c2ccc(Cl)cc2)=C/C1=C\c1ccccc1[N+](=O)[O-]`, the results for the inhibition in vivo at 20 mg/kg in data set [1] and in data set [2] were 4% and 18.5%, respectively. The same molecule returned a UI in data set [3] of 0.6. Also, the Activity in data set [4] is 0.429 nmol/mg protein.
The matching figures for `COc1ccc(/C=C2\C=C(c3ccc(Cl)cc3)OC2=O)cc1OC`: 9.33%, 36%, 0.3 and 0.533 nmol/mg protein.
On to `CC(C)Cc1ccc(C(C)C(=O)O)cc1` (configuration not stated) [IBUPROFEN], for which the values for the inhibition in vivo at 20 mg/kg in data set [1] and in data set [2] were 80.9% and 89.5%, respectively. Moreover, the Activity in data set [5] was found to be 14.4 s; in data set [6] it was 65.06%. The molecule also gave a UI in data set [3] of 0.9.
With `O=C1OC(c2ccc(Cl)cc2)=C/C1=C\c1ccccc1Cl`, the inhibition in vivo at 20 mg/kg stood at 62.7% in data set [1] and 81.5% in data set [2]. Besides, the Activity came out at 12.69 s in data set [5], 53.01% in data set [6] and 0.494 nmol/mg protein in data set [4]. The molecule also showed a UI in data set [3] of 0.2.
For `O=C1OC(c2ccc(Cl)cc2)=C/C1=C\c1ccc(F)cc1`, the inhibition in vivo at 20 mg/kg in data set [1] stood at 41.3%; in data set [2], 70.4%. Besides, the results for the Activity in data set [5], in data set [6] and in data set [4] were 12.9 s, 50.6% and 0.329 nmol/mg protein, respectively. In data set [3], this molecule displayed a UI of 0.4.
On to `O=C1OC(c2ccc(Cl)cc2)=C/C1=C\c1ccc(Cl)cc1Cl`, for which the values for the inhibition in vivo at 20 mg/kg in data set [1] and in data set [2] were 53.3% and 72.6%, respectively. The Activity in data set [5] is listed as 11.86 s; in data set [6], 49.39%; in data set [4], 0.388 nmol/mg protein. Further, the UI in data set [3] is reported as 0.1.
